High-throughput results as filed in PubChem.
Sampled rows, rich in hits. Any-hit rate of the full collection: about 5%.
T cruzi inh: inhibitors of intracellular T. cruzi growth, primary screen, luminescence, NIH3T3 host cells; T. cruzi beta-gal in NIH3T3, 90 h; inhibition, % (test concentration not listed); hit rate 1.4% among 300,000; AID 1885, 2009;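 active = mean inhibition across valid replicates above about 55%, limit read from the data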;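 note: signal also drops with host cell toxicity which is not excluded here; 0% = plate median of DMSO wells and 100% = zero luminescence signal; higher percent means less beta-gal luminescence so fewer parasites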
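Assay system: NIH/3T3 fibroblasts plus reporter T. cruzi. Amount: NIH/3T3 cells, 5,000 per well. Buffer or medium: DMEM, 2% fetal bovine serum. Doses: compound pinned at 50 nL/well, DMSO. Schedule: ≥90 h infection period, 3 h prior cell attachment. Signal: luminescent β-galactosidase signal after 60 min lysis. Read-out: parasite load inhibition, %.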
XBP1 UPR activ: activators of adaptive XBP1 UPR arm, primary screen, cell-based, CHO-XBP1 luciferase reporter, luminescence, uHTS. IRE1-XBP1 UPR activation; percent of tunicamycin response, DMSO as zero. hit rate 0.33% among 330,000. activation, % at 20 µM;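 active = versus positive control, 20 µM dose yields 30% or more activation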;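 note: 100% = tunicamycin at 10 µg/mL and 0% = DMSO only wells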
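Material: CHO cell line with stable XBP1 luciferase reporter; buffer or medium: F12 medium containing 10% fetal bovine serum; compound: single point, 20 µM final compound, 1% DMSO; incubation: 6 h treatment, 37 °C; measured by: glow luminescence from Steady-Glo reagent; evaluation: activation, % of tunicamycin; control set: tunicamycin high, DMSO low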
CSC inhib: cancer stem cell viability inhibitors, primary screen, luminescence; cancer stem cell-like cells viability; inhibition, % at 7.5 µM; hit rate 1.1% among 300,000; in the data active = inhibition above about 75%; tested in HMLE shEcad cells
Beta apoptosis: inhibitors of cytokine-induced beta cell apoptosis, primary screen, luminescence. protection from apoptosis, % (test concentration not listed). INS-1E cytokine-induced death, ATP luminescence, 48 h; percent of positive-control rescue, neutral wells zero. AID 435005, 2010. hit rate 0.8% among 300,000;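 active = Every replicate reaches about 75%, or at least half do and their mean reaches it too, limit read from the data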;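 note: 0% = cytokine-treated negative control wells and 100% = positive control rescue; higher means more ATP so stronger rescue from cytokine killing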
UPR CHOP act: activators of apoptotic CHOP UPR arm, primary screen, cell-based, CHO-CHOP luciferase reporter, luminescence, uHTS | UPR activation; percent of tunicamycin response over DMSO baseline | hit rate 0.34% among 330,000 | activation, % at 10 µM | AID 449763, 2010;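 active = at 10 µM dose, activation of 40% or more, normalized to positive control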;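 note: 100% = tunicamycin at 10 µg/mL and 0% = DMSO alone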
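Test system: CHO-CHOP cells, stable luciferase reporter of PERK-eIF2a-CHOP signalling | Quantity: 500 CHO-CHOP cells per well | Buffer or medium: F12 plus 10% serum | Compound dosing: 10 µM single point, 0.5% DMSO | Schedule: 6 h compound treatment, 37 °C | Signal: Luciferase luminescence | Control set: Tunicamycin high control, DMSO low control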
Mdm2-MdmX inh: inhibitors of human Mdm2-MdmX association, primary screen, cell-based, luminescence, split luciferase, SaOS-2, uHTS; hit rate 3% among 330,000; inhibition, % at 8 µM; AID 485346, 2010; SaOS-2 split-luciferase Mdm2/MdmX complementation; Protein Mdm4 (Homo sapiens) + E3 ubiquitin-protein ligase Mdm2 (Homo sapiens), …;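 active = inhibition of at least 50% at 8 µM in the primary screen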
Target sequence (O15151 whole entry, looked up): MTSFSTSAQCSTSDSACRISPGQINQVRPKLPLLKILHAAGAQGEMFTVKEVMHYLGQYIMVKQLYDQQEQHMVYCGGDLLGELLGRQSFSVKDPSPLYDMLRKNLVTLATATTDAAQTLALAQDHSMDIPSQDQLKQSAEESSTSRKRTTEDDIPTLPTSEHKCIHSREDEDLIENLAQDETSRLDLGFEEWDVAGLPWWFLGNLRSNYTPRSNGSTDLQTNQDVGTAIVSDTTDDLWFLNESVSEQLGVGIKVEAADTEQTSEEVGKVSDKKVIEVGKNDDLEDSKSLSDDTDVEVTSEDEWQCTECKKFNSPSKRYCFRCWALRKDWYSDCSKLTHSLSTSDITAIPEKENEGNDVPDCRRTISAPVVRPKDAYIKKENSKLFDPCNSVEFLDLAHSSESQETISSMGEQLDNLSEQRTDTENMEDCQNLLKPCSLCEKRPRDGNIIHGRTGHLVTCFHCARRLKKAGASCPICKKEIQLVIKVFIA
Target sequence (Q00987 whole entry, looked up): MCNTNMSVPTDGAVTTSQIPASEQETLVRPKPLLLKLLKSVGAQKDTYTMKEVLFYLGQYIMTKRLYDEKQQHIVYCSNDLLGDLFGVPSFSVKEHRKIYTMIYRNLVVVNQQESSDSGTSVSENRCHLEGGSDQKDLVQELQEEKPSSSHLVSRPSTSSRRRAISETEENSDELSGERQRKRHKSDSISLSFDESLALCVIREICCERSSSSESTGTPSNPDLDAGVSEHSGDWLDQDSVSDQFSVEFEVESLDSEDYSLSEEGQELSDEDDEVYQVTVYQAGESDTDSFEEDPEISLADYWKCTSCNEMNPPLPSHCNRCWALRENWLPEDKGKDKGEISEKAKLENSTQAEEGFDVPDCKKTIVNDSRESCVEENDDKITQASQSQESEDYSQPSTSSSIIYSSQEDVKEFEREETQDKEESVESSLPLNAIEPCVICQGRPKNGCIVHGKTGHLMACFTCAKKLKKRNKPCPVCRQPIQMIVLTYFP
Mdm2-MdmX conf: Mdm2-MdmX complex disruptors, retested hits, confirmation, luminescence, single concentration; shares compounds with Mdm2-MdmX inh; Mdm2-MdmX binding, luminescent assay; inhibition, % at 8 µM; hit rate 55% among 10,000; in the data active = inhibition above about 40%
FLuc counter: full-length luciferase signal inhibition, confirmation, counter-screen for Mdm2/MdmX interaction inhibitor project, cell-based, single concentration, SaOS-2; shares compounds with Mdm2-MdmX inh; hit rate 77% among 6,200; inhibition, % at 8 µM; SaOS-2 full-length luciferase counterscreen, luminescence; AID 504607, 2011;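 active = mean inhibition at 8 µM reaching about 37%, which flags the compound as non-specific, limit read from the data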;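 note: p53-null SaOS-2 cells with luciferase driven by a doxycycline-inducible promoter; compound on cells about two nights before reading with doxycycline added after day one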
Active calls of the source: *; ? = inconclusive; . = not tested or not shown.

SMILES	T cruzi inh	XBP1 UPR activ	CSC inhib	Beta apoptosis	UPR CHOP act	Mdm2-MdmX inh	Mdm2-MdmX conf	FLuc counter
Cc1c(C(=O)OCC(=O)N2CCN(c3ccccc3)CC2)oc2ccccc12	.	-1	2	-1	0	-1	.	.
CC(C)(c1ccccc1)c1ccc(OCC2CO2)cc1 (stereo not drawn)	-9	-5	-3	-3	2	7	.	.
S=C(NCCc1cnc[nH]1)NC1CCCC1	-7	-2	4	-5	1	13	.	.
Cc1ccc(/C=C/C(=O)c2c(C)cc(C)[nH]c2=O)cc1	-3	6	.	.	0	70*	45*	51*
CN(C)CCn1c(=N)n(CC(O)c2ccc(Cl)c(Cl)c2)c2ccccc21 (stereo not drawn)	43	0	5	4	-2	71*	55*	74*
N/C(=N\OC(=O)c1ccc(Cl)c([N+](=O)[O-])c1)c1ccccn1	3	4	20	-1	4	67*	46*	91*
COc1cc(C(=O)NCC(c2cccs2)N2CCOCC2)cc(Br)c1OCc1ccccc1 (stereo not drawn)	.	0	30	20	0	51*	42*	39*
Cc1ccccc1N(Cc1cc(=O)[nH]c2ccccc12)C(=O)CCl	11	-4	22	-21	2	96*	73*	58*
CN(C)CCN(C(=O)c1ccc2ccccc2c1)c1nc2cc3c(cc2s1)OCCO3	25	-3	-4	-18	2	3	.	.
CCN(c1ccccc1)S(=O)(=O)c1ccc(C(=O)NC2CCN(Cc3ccccc3)CC2)cc1	.	-3	32	84*	8	54*	55*	57*
O=C(CCN1C(=O)/C(=C/c2ccc(F)cc2)SC1=S)NCCc1ccc(O)cc1	-10	-4	53	-20	-1	87*	66*	42*
COC(=O)c1sccc1S(=O)(=O)N1CCCC(N(C)CCc2ccccn2)C1 (stereo not drawn)	11	-2	11	19	-1	9	.	.
CS(=O)(=O)c1ccc(-c2cccc(NC(=O)c3ccco3)c2)nn1	-6	-1	-2	-1	2	-9	.	.
COc1ccc(CNC(=O)COC(=O)c2ccccc2OCC(=O)Nc2ccc(SC(F)F)cc2)cc1	18	-1	-7	-1	1	99*	16	.
COc1cc2c(c(OC)c1OC)-c1ccc(N(C)CC(OC)OC)c(=O)cc1[C@@H](NC(C)=O)CC2	18	-2	75*	30	-2	68*	63*	132*
Brc1ccccc1-c1nnc(CSc2nnc3sc4ccccc4n23)o1	0	1	.	-1	0	-4	.	.
Cc1cc(NC(=O)CSc2nnc3c(C)cc4c(C)ccc(C)c4n23)no1	-41	0	56	10	0	66*	63*	58*
Cn1ccc2cc(-c3ccc4ncnc(NCc5cccs5)c4c3)ccc21	.	1	.	61	0	64*	57*	25
COc1cccc(-c2c(-c3cc(OC)cc(OC)c3)n(C)c3ccc(-c4ccc(OC)nc4)cc23)c1	.	19	22	8	1	26	.	.
COCCN1C(=O)C(CC(=O)Nc2ccc(C(=O)O)cc2)SC1=Nc1ccccc1 (stereo not drawn)	.	3	-8	-6	3	4	.	.
O=C(CN1C(=O)c2ccccc2S1(=O)=O)c1ccc2c(c1)OCCO2	-8	-11	-6	-2	-10	98*	99*	56*
COc1ccc(-c2cncnc2-c2ccc(OC)cc2O)cc1	2	-3	-10	-22	-2	62*	62*	27
COc1ccc2c(c1)c(CC(=O)Nc1nnc(C3CC3)s1)c(C)n2C(=O)c1ccc(Cl)cc1	57*	2	.	15	-1	83*	80*	65*
COC(=O)c1ccccc1NC(=O)c1ccc(-c2ccc(Br)cc2)o1	-5	2	6	10	11	58*	62*	152*
CCOC(=O)CC(NC(=O)Cc1cccs1)c1ccccc1Cl (stereo not drawn)	-1	-2	0	-4	-1	7	.	.
SMILES	T cruzi inh	XBP1 UPR activ	CSC inhib	Beta apoptosis	UPR CHOP act	Mdm2-MdmX inh	Mdm2-MdmX conf	FLuc counter
COc1ccc(OC)c(-c2csc(NC(=O)Cn3[nH]c(=O)c4ccccc4c3=O)n2)c1	12	-1	13	23	0	67*	83*	50*
Cc1cccc(C)c1Nc1c(-c2ccccn2)nc2ccccn12	61*	4	39	14	8	77*	58*	41*
OCCNc1ncnc2c1c(-c1ccccc1)c(-c1ccccc1)n2Cc1ccco1	5	-2	-27	7	-1	20	.	.
Clc1ccc2c(c1)CCc1cccnc1C2=C1CCNCC1	11	-3	.	.	-2	61*	36	.
Cc1cc2c(c(/C=C/C(=O)c3ccccc3)c1)OC1(C=C2)Oc2ccccc2C(=O)N1C (stereo not drawn)	43	5	138*	-5	22	91*	83*	48*
CC(=O)NC(c1ccccc1)c1cc(Cl)c2cccnc2c1O (stereo not drawn)	?	1	104*	98*	0	77*	64*	15
Cn1c(=O)cc(OCCCC(=O)NC2CCCC2)c2ccccc21	5	3	6	-29	1	67*	48*	86*
COc1ccc(Cn2c(-c3ccc(C)cc3)c[n+]3ccccc23)cc1	?	3	5	93*	5	62*	37	65*
Cc1ccc(Sc2c(C=O)c3ccccc3n2C)cc1	7	-1	-4	-7	-3	81*	71*	53*
COc1ccc(/C=C/c2nc(N)nc(-c3ccccc3O)n2)cc1OC	67*	9	42	17	3	61*	44*	84*
COC(=O)c1c(NC(=O)COC(=O)c2ccccc2O)sc2c1CCCCC2	2	2	8	2	2	30	.	.
